# Assays:
# [1] = tested on: Mus musculus; assay: Toxicity in male CDF1 mouse allografted with mouse P388 cells assessed as animal survival at 100 mg/kg, ip administered daily for 9 days as Klucel suspension starting 24 hrs after tumor inoculation; type: organism-based; set-up: dose 100 mg/kg, route intraperitoneal; details: in vivo
# In short: (§1)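 P-388 leukemia ascitic fluid inoculated ip. Compound given ip as a suspension in Klucel (hydroxypropylcellulose), once daily for nine doses beginning 24 h post-inoculation. Acute toxicity assessed as toxicity-day survivors per group. Survival was followed up to 30 days, with 30-day survival counted as "cure". Follows NCI screening protocols.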
# [2] = tested on: P388; assay: Antitumor activity against mouse P388 cells allografted in female CDF1 mouse assessed as disease cures by measuring 30-days host survival at 6.25 mg/kg, ip administered daily for 9 days as Klucel suspension starting 24 hrs after tumor inoculation relative to control; type: functional; details: route intraperitoneal
# In short: (§2)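 P388 leukemia given as an ascitic fluid cell inoculum, ip, to mice of the strain and sex in each line. Nine daily ip doses were given in a Klucel (hydroxypropylcellulose) suspension, starting 24 h after inoculation. Read-out is median survival time as %T/C, with >125 taken as significant; a "cure" means 30-day survival.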
# [3] = tested on: P388; assay: Antitumor activity against mouse P388 cells allografted in female BDF1 mouse assessed as change in body weight at 0.78 mg/kg, ip administered daily for 9 days as Klucel suspension starting 24 hrs after tumor inoculation; type: functional; details: route intraperitoneal
# In short: (§3)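 Ascitic fluid carrying P388 cells was inoculated ip. Compound was given ip in nine daily doses, starting 24 h after inoculation, in Klucel (hydroxypropylcellulose) suspension or in saline with Tween-80. Body-weight difference (treated minus control) was recorded on day 5. Survival was scored as %T/C of median survival time, and 30-day survival counted as cure.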
# [4] = tested on: P388; assay: Antitumor activity against mouse P388 cells allografted in female CDF1 mouse assessed as change in body weight at 6.25 mg/kg, ip administered daily for 9 days as Klucel suspension starting 24 hrs after tumor inoculation; type: functional; details: route intraperitoneal; in short: as §3
# [5] = tested on: Mus musculus; assay: Toxicity in female BDF1 mouse allografted with mouse P388 cells assessed as animal survival at 1.56 mg/kg, ip administered daily for 9 days as Klucel suspension starting 24 hrs after tumor inoculation; type: organism-based; set-up: dose 1.56 mg/kg, route intraperitoneal; details: in vivo; in short: as §1
# [6] = tested on: Mus musculus; assay: Toxicity in female CDF1 mouse allografted with mouse L1210 cells assessed as animal survival at 6.25 mg/kg, ip administered daily for 9 days as Klucel suspension starting 24 hrs after tumor inoculation measured on fifth day; type: organism-based; set-up: dose 6.25 mg/kg, route intraperitoneal; details: in vivo
# In short: (§4)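 L1210 leukemia passaged as ascitic fluid and inoculated ip. Test agent given ip as a Klucel (hydroxypropylcellulose) suspension, nine daily doses starting 24 h after tumor inoculation. Acute toxicity read as toxicity-day survivors per group (out of 6), recorded on day 5. Animal weight difference T − C was also recorded. Follows NCI screening protocols.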
# [7] = tested on: P388; assay: Antitumor activity against mouse P388 cells allografted in male CDF1 mouse assessed as change in body weight at 200 mg/kg, ip administered daily for 9 days as Klucel suspension starting 24 hrs after tumor inoculation; type: functional; details: route intraperitoneal; in short: as §3
# [8] = tested on: L1210; assay: Antileukemic activity against mouse L1210 cells allografted in female CDF1 mouse assessed as host mean survival time at 3.13 mg/kg, ip administered daily for 9 days as Klucel suspension starting 24 hrs after tumor inoculation relative to control; type: functional; details: route intraperitoneal
# In short: (§5)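 L1210 leukemia given as an ascitic fluid cell inoculum, ip, to mice of the strain and sex in each line. Test material was given ip for nine daily doses starting 24 h after inoculation, in a Klucel (hydroxypropylcellulose) suspension. Read-out is mean survival time as %T/C versus controls, with >125 taken as significant.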
# [9] = tested on: P388; assay: Antitumor activity against mouse P388 cells allografted in female BDF1 mouse assessed as disease cures by measuring 30-days host survival at 1.56 mg/kg, ip administered daily for 9 days as Klucel suspension starting 24 hrs after tumor inoculation relative to control; type: functional; details: route intraperitoneal; in short: as §2
# [10] = tested on: L1210; assay: Antileukemic activity against mouse L1210 cells allografted in female CDF1 mouse assessed as change in body weight at 12.5 mg/kg, ip administered daily for 9 days as Klucel suspension starting 24 hrs after tumor inoculation; type: functional; details: route intraperitoneal
# In short: (§6)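 Ascitic fluid carrying L1210 cells was inoculated ip. Compound was given ip as a Klucel (hydroxypropylcellulose) suspension in nine daily doses, starting 24 h after inoculation. Body-weight difference (treated minus control) was recorded on day 5. Survival was scored as %T/C of mean survival time.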
# [11] = tested on: P388; assay: Antitumor activity against mouse P388 cells allografted in female CDF1 mouse assessed as change in body weight at 3.13 mg/kg, ip administered daily for 9 days as Klucel suspension starting 24 hrs after tumor inoculation; type: functional; details: route intraperitoneal; in short: as §3
# [12] = tested on: P388; assay: Antitumor activity against mouse P388 cells allografted in male CDF1 mouse assessed as change in body weight at 100 mg/kg, ip administered daily for 9 days as Klucel suspension starting 24 hrs after tumor inoculation; type: functional; details: route intraperitoneal; in short: as §3
# [13] = tested on: Mus musculus; assay: Toxicity in female CDF1 mouse allografted with mouse L1210 cells assessed as animal survival at 3.13 mg/kg, ip administered daily for 9 days as Klucel suspension starting 24 hrs after tumor inoculation measured on fifth day; type: organism-based; set-up: dose 3.13 mg/kg, route intraperitoneal; details: in vivo; in short: as §4
# [14] = tested on: P388; assay: Antitumor activity against mouse P388 cells allografted in female BDF1 mouse assessed as disease cures by measuring 30-days host survival at 0.78 mg/kg, ip administered daily for 9 days as Klucel suspension starting 24 hrs after tumor inoculation relative to control; type: functional; details: route intraperitoneal; in short: as §2
# [15] = tested on: P388; assay: Antitumor activity against mouse P388 cells allografted in female CDF1 mouse assessed as change in body weight at 12.5 mg/kg, ip administered daily for 9 days as Klucel suspension starting 24 hrs after tumor inoculation; type: functional; details: route intraperitoneal; in short: as §3
# [16] = tested on: Mus musculus; assay: Toxicity in female CDF1 mouse allografted with mouse P388 cells assessed as animal survival at 12.5 mg/kg, ip administered daily for 9 days as Klucel suspension starting 24 hrs after tumor inoculation; type: organism-based; set-up: dose 12.5 mg/kg, route intraperitoneal; details: in vivo; in short: as §1
# [17] = tested on: L1210; assay: Antileukemic activity against mouse L1210 cells allografted in female CDF1 mouse assessed as host mean survival time at 12.5 mg/kg, ip administered daily for 9 days as Klucel suspension starting 24 hrs after tumor inoculation relative to control; type: functional; details: route intraperitoneal; in short: as §5
# [18] = tested on: L1210; assay: Antileukemic activity against mouse L1210 cells allografted in female CDF1 mouse assessed as change in body weight at 3.13 mg/kg, ip administered daily for 9 days as Klucel suspension starting 24 hrs after tumor inoculation; type: functional; details: route intraperitoneal; in short: as §6
# [19] = tested on: Mus musculus; assay: Toxicity in female BDF1 mouse allografted with mouse P388 cells assessed as animal survival at 0.78 mg/kg, ip administered daily for 9 days as Klucel suspension starting 24 hrs after tumor inoculation; type: organism-based; set-up: dose 0.78 mg/kg, route intraperitoneal; details: in vivo; in short: as §1
# [20] = tested on: Mus musculus; assay: Toxicity in female CDF1 mouse allografted with mouse P388 cells assessed as animal survival at 6.25 mg/kg, ip administered daily for 9 days as Klucel suspension starting 24 hrs after tumor inoculation; type: organism-based; set-up: dose 6.25 mg/kg, route intraperitoneal; details: in vivo; in short: as §1
# [21] = tested on: P388; assay: Antitumor activity against mouse P388 cells allografted in female BDF1 mouse assessed as change in body weight at 1.56 mg/kg, ip administered daily for 9 days as Klucel suspension starting 24 hrs after tumor inoculation; type: functional; details: route intraperitoneal; in short: as §3
# [22] = Cytotoxicity against human 9KB cells treated as ethanol solution; type: functional; details: read-out: ED50 (the source's name)
# In short: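 Compound applied as an ethanol solution; activity read out as ED50 under the general screening protocol.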
# [23] = tested on: P388; assay: Antitumor activity against mouse P388 cells allografted in male CDF1 mouse assessed as disease cures by measuring 30-days host survival at 50 mg/kg, ip administered daily for 9 days as Klucel suspension starting 24 hrs after tumor inoculation relative to control; type: functional; details: route intraperitoneal; in short: as §2
# [24] = tested on: P388; assay: Antitumor activity against mouse P388 cells allografted in female CDF1 mouse assessed as disease cures by measuring 30-days host survival at 12.5 mg/kg, ip administered daily for 9 days as Klucel suspension starting 24 hrs after tumor inoculation relative to control; type: functional; details: route intraperitoneal; in short: as §2
# [25] = tested on: P388; assay: Antitumor activity against mouse P388 cells allografted in male CDF1 mouse assessed as change in body weight at 50 mg/kg, ip administered daily for 9 days as Klucel suspension starting 24 hrs after tumor inoculation; type: functional; details: route intraperitoneal; in short: as §3
# [26] = tested on: L1210; assay: Antileukemic activity against mouse L1210 cells allografted in female CDF1 mouse assessed as host mean survival time at 6.25 mg/kg, ip administered daily for 9 days as Klucel suspension starting 24 hrs after tumor inoculation relative to control; type: functional; details: route intraperitoneal; in short: as §5
# [27] = tested on: P388; assay: Antitumor activity against mouse P388 cells allografted in female CDF1 mouse assessed as disease cures by measuring 30-days host survival at 3.13 mg/kg, ip administered daily for 9 days as Klucel suspension starting 24 hrs after tumor inoculation relative to control; type: functional; details: route intraperitoneal; in short: as §2
# [28] = tested on: Mus musculus; assay: Toxicity in female CDF1 mouse allografted with mouse P388 cells assessed as animal survival at 3.13 mg/kg, ip administered daily for 9 days as Klucel suspension starting 24 hrs after tumor inoculation; type: organism-based; set-up: dose 3.13 mg/kg, route intraperitoneal; details: in vivo; in short: as §1
# [29] = tested on: P388; assay: Antitumor activity against mouse P388 cells allografted in male CDF1 mouse assessed as change in body weight at 25 mg/kg, ip administered daily for 9 days as Klucel suspension starting 24 hrs after tumor inoculation; type: functional; details: route intraperitoneal; in short: as §3
# [30] = tested on: L1210; assay: Antileukemic activity against mouse L1210 cells allografted in female CDF1 mouse assessed as change in body weight at 6.25 mg/kg, ip administered daily for 9 days as Klucel suspension starting 24 hrs after tumor inoculation; type: functional; details: route intraperitoneal; in short: as §6
# [31] = tested on: Mus musculus; assay: Toxicity in male CDF1 mouse allografted with mouse P388 cells assessed as animal survival at 200 mg/kg, ip administered daily for 9 days as Klucel suspension starting 24 hrs after tumor inoculation; type: organism-based; set-up: dose 200 mg/kg, route intraperitoneal; details: in vivo; in short: as §1
smiles,measurement,setting,value
CNC(=O)OCc1c(COC(=O)NC)c(-c2ccc(F)cc2)n2c1CCC2,Activity,[1],Toxic
same,T/C,[2],145%
same,Activity,[3],0.9 g
same,Activity,[4],-1 g
same,Activity,[5],Non-toxic
same,Activity,[6],Non-toxic
same,Activity,[7],-1.5 g
same,T/C,[8],115%
same,T/C,[9],122%
same,Activity,[10],0.1 g
same,Activity,[11],-0.3 g
same,Activity,[12],-1.5 g
same,Activity,[13],Non-toxic
same,T/C,[14],146%
same,Activity,[15],-3.3 g
same,Activity,[16],Non-toxic
same,T/C,[17],118%
same,Activity,[18],1.1 g
same,Activity,[19],Non-toxic
same,Activity,[20],Non-toxic
same,Activity,[21],0 g
same,EC50,[22],0.22 µg/mL
same,T/C,[23],48%
same,T/C,[24],153%
same,Activity,[25],-3.4 g
same,T/C,[26],107%
same,T/C,[27],171%
same,Activity,[28],Non-toxic
same,Activity,[29],-2 g
same,Activity,[30],0.1 g
same,Activity,[31],Toxic
